In experiment [1] the test system is Mycobacterium tuberculosis. Kind of experiment: Antimycobacterial activity against Mycobacterium tuberculosis H37Rv after 5 days by broth microdilution method. The settings on record: 120 h. Type of experiment: functional. The gist of the method:
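Twofold DMSO dilutions (final 100 to 0.19, units as printed unclear) in Middlebrook 7H9 with 0.2% glycerol, 0.05% Tween 80 and 10% ADC; inoculum 3-7 x 10⁵ CFU/ml; 37°C for 5 days. Resazurin/Tween 80 then added, 24 h more at 37°C; A575/A610 read. MIC = lowest concentration giving 80% inhibition versus medium-only (100%) and drug-free culture (0%) controls; isoniazid reference.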

The next experiment relates to A549. Kind of experiment: Cytotoxicity against human A549 cells after 48 hrs by MTT assay. Type of experiment: cell-based. The gist of the method:
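A549 human lung carcinoma type II epithelial cells kept in RPMI-1640 with 5% FBS, penicillin/streptomycin and 2 mM L-glutamine at 37 °C, 5% CO2. Seeded at 3 × 10³ cells/well and left overnight. Exposed to compounds at various concentrations for 48 h. After a PBS wash, MTT (5 mg/ml) was added for 4 h at 37 °C. Formazan dissolved in DMSO, read at 540 nm. IC50 from survival plots; mean ±SE, n=5.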
(Tetrazolium assays rely on reduction of a dye to a coloured formazan, in cell work by metabolically active cells.)

≈ marks a conversion by molar mass, not a printed value. Bounds are passed on as bounds.

As a reminder, the MIC is the lowest concentration that inhibits growth of the organism. Read a high MIC as a less susceptible organism. `CCOC(=O)c1sc(N/N=C/c2ccccc2)nc1C` registered an MIC in experiment [1] above 200 µM.
Same read-out and setting: then `NNC(=O)c1ccncc1` [ISONIAZID], with 0.45 µM (≈ 0.0617 µg/mL).
In experiment [1], `CCOC(=O)c1sc(N/N=C/c2ccc(N(C)C)cc2)nc1C` showed a minimal inhibitory concentration (MIC) of 200 µM (≈ 66.5 µg/mL). Against the preceding molecule, the MIC is about 440-fold higher.
As usually defined, the IC50 is the concentration that inhibits the measured activity by half. Lower therefore signals higher potency. On to `CC(=O)c1sc(N/N=C(\C)c2ccccn2)nc1C`, for which the 50% inhibitory concentration (IC50) in the experiment on A549 amounted to 50 µg/mL (≈ 182 µM). Also, in experiment [1], the MIC is 100 µM (≈ 27.4 µg/mL).
In experiment [1], `CCOC(=O)c1sc(N/N=C/c2cc(OC)c(OC)c(OC)c2)nc1C` displayed an MIC above 200 µM.
Still for that read-out and setting: for `CCOC(=O)c1sc(N/N=C/c2ccccc2[N+](=O)[O-])nc1C` the value was above 200 µM.
On the same count and under the same terms, for `CCOC(=O)c1sc(N/N=C/c2cccc(O)c2)nc1C` the value was above 200 µM.
`CC(=O)c1sc(N/N=C/c2ccco2)nc1C` registered a minimum inhibitory concentration (MIC) in experiment [1] of 200 µM (≈ 49.9 µg/mL).
As for `CCOC(=O)c1sc(N/N=C(\C)c2ccccc2)nc1C`, half-maximal inhibition in the experiment with A549 (IC50) was put at 150 µg/mL (≈ 494 µM). Also, in experiment [1], the MIC was above 200 µM.
With `CCOC(=O)c1sc(N/N=C/c2ccc3c(c2)OCO3)nc1C`, the minimum inhibitory concentration (MIC) in experiment [1] is above 200 µM.
The same measure, in the same setting: then `CCOC(=O)Cc1csc(N/N=C(\C)c2cccnc2)n1`, with 200 µM (≈ 60.9 µg/mL); and `CCOC(=O)c1sc(N/N=C(\C)c2ccc(F)cc2)nc1C`, with 200 µM (≈ 64.3 µg/mL); and `CCOC(=O)c1sc(N/N=C(\C)c2ccncc2)nc1C`, with 200 µM (≈ 60.9 µg/mL).
Still for that read-out and setting: for `CCOC(=O)c1sc(N/N=C/c2cccc(Br)c2)nc1C` the value was above 200 µM; for `CCOC(=O)c1sc(N/N=C/c2ccc(OC)c(O)c2)nc1C`, above 200 µM; for `CCOC(=O)c1sc(N/N=C/c2ccc(OC)c(OC)c2)nc1C`, above 200 µM.
Still for that read-out and setting: for `CCOC(=O)c1sc(N/N=C(\C)c2cccnc2)nc1C` the value was above 200 µM.
Consider `CC(=O)c1sc(N/N=C/c2ccc(Cl)cc2Cl)nc1C`, for which, in experiment [1], the minimal inhibitory concentration (MIC) is above 200 µM.
On the same count and under the same terms, for `CCOC(=O)c1sc(N/N=C/c2ccccc2O)nc1C` the value was 25 µM (≈ 7.63 µg/mL).
Still for that read-out and setting: for `CCOC(=O)c1sc(N/N=C(\C)c2cccs2)nc1C` the value was 100 µM (≈ 30.9 µg/mL); for `CCOC(=O)c1sc(N/N=C/c2ccco2)nc1C`, 200 µM (≈ 55.9 µg/mL).
In experiment [1], `COc1cc(/C=N/Nc2nc(C)c(C(C)=O)s2)cc(OC)c1OC` yielded a minimum inhibitory concentration (MIC) above 200 µM.
`CCOC(=O)c1sc(N/N=C(\C)c2ccccn2)nc1C` registered an IC50 with A549 of 140 µg/mL (≈ 460 µM). The molecule also came in with an MIC in experiment [1] of 12.5 µM (≈ 3.8 µg/mL).
`CCOC(=O)c1sc(N/N=C/c2c[nH]c3ccccc23)nc1C` displayed a minimal inhibitory concentration (MIC) in experiment [1] of 200 µM (≈ 65.7 µg/mL).
With `CCOC(=O)c1sc(N/N=C/c2ccc(OC)cc2)nc1C`, the MIC in experiment [1] was above 200 µM.
Same read-out and setting: then `CCOC(=O)c1sc(N/N=C/c2ccc(C)cc2)nc1C`, with above 200 µM; and `CCOC(=O)c1sc(N/N=C/c2ccc(O)c(OC)c2)nc1C`, with above 200 µM.
For the molecule `CCOC(=O)Cc1csc(N/N=C(\C)c2ccccn2)n1`, in the experiment with A549, the half-inhibitory concentration (IC50) was 200 µg/mL (≈ 657 µM). This molecule returned a minimum inhibitory concentration (MIC) in experiment [1] of 200 µM (≈ 60.9 µg/mL).
In experiment [1], `CC(=O)c1sc(N/N=C(\C)c2cccs2)nc1C` came in with an MIC of 200 µM (≈ 55.9 µg/mL).
Same read-out and setting: then `CCOC(=O)c1sc(N/N=C/c2ccccc2Cl)nc1C`, with above 200 µM.
Same read-out and setting: then `CC(=O)c1sc(N/N=C/c2cccc3c2OCO3)nc1C`, with above 200 µM; and `CCOC(=O)c1sc(N/N=C/c2ccc(O)c(OCC)c2)nc1C`, with above 200 µM; and `CCOC(=O)c1sc(N/N=C(\C)c2cccc(Cl)c2)nc1C`, with above 200 µM.
Take `CCOC(=O)c1sc(N/N=C/c2ccc(Cl)cc2)nc1C`: in experiment [1], the minimal inhibitory concentration (MIC) was above 200 µM.
Still for that read-out and setting: for `CC(=O)c1sc(N/N=C/c2c[nH]c3ccccc23)nc1C` the value was above 200 µM; for `CCOC(=O)c1sc(N/N=C/c2ccc(O)cc2)nc1C`, above 200 µM; for `CCOC(=O)c1sc(N/N=C/c2ccc(Cl)cc2Cl)nc1C`, above 200 µM.
The same measure, in the same setting: for `CCOC(=O)c1sc(N/N=C/c2ccc([N+](=O)[O-])cc2)nc1C` the value was 200 µM (≈ 66.9 µg/mL).

The record behind these values is ChEMBL document CHEMBL2434915, “2-(2-Hydrazinyl)thiazole derivatives: design, synthesis and in vitro antimycobacterial studies” (Eur J Med Chem, 2013).
